# Results as given in ChEMBL document CHEMBL2311346, “An unprecedented reversible mode of action of β-lactams for the inhibition of human fatty acid amide hydrolase (hFAAH)” (Eur J Med Chem, 2013).
# The source made the active and inactive calls. The rule behind the calls is not given here.
# Tests used:
# [1] = molecular target: T1, Fatty-acid amide hydrolase 1 (Homo sapiens, UniProt O00519); test: Inhibition of human recombinant FAAH-mediated [3H]AEA hydrolysis after 10 mins by liquid scintillation assay
# T1 sequence (O00519 whole entry): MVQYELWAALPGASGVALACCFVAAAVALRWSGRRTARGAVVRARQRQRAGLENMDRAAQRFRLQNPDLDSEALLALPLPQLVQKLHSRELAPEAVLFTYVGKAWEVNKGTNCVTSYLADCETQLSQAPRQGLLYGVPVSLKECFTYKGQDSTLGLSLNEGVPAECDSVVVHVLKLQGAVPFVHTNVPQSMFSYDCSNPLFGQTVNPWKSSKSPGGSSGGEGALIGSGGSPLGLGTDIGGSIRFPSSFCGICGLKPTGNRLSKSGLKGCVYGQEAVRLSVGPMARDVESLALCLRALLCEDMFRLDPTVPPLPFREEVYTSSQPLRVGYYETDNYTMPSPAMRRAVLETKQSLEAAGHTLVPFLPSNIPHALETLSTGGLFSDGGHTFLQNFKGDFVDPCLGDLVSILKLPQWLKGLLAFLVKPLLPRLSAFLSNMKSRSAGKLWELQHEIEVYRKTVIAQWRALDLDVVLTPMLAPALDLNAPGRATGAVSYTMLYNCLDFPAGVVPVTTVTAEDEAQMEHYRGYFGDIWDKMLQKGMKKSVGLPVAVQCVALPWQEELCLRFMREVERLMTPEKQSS
# Procedure, shortened: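 Human recombinant FAAH in 10 mM Tris–HCl, 1 mM EDTA, 0.1% BSA, pH 7.4, with compound in DMSO (DMSO controls) and [3H]-AEA (2 µM final), 37 °C for 10 min. Ice-cold chloroform/methanol stop, centrifugation, [3H]-ethanolamine in upper methanol/buffer phase counted by scintillation. Buffer-only blank subtracted; IC50 from three independent experiments.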
# Monoglyceride lipase = molecular target: T2, Monoglyceride lipase (Homo sapiens, UniProt Q99685); test: Inhibition of human recombinant MAGL using [3H]-2-OG as substrate incubated for 30 mins at room temperature followed by incubation at 37 degC for 10 mins by liquid scintillation assay
# T2 sequence (Q99685 whole entry): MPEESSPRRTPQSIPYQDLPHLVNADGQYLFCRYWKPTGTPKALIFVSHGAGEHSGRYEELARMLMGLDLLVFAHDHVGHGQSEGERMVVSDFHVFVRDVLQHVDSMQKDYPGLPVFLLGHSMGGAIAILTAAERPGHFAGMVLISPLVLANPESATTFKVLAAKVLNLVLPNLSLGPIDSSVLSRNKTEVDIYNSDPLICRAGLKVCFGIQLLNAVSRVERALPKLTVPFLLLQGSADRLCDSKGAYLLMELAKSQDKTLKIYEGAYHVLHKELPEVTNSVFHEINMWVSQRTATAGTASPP
# Procedure, shortened: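 Purified human recombinant MAGL in 10 mM Tris–HCl, 1 mM EDTA, 0.1% BSA, pH 8.0, with compound in DMSO (DMSO controls) and [3H]-2-OG (2 µM final). Preincubated 20 °C for 30 min, then 37 °C for 10 min. Ice-cold chloroform/methanol stop; lower chloroform phase counted by liquid scintillation; buffer-only blank subtracted.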
# [2] = molecular target: T3, Fatty-acid amide hydrolase 1 (Homo sapiens) (UniProt O00519); test: Irreversible inhibition of human recombinant FAAH using [3H]AEA as substrate incubated up to 90 mins by compound dilution method
# T3 sequence (whole entry): T1 sequence (O00519 whole entry)
# [3] = molecular target: T4, Monoglyceride lipase (Homo sapiens) (UniProt Q99685); test: Inhibition of human recombinant MAGL using [3H]-2-OG as substrate at 1 mM incubated for 30 mins at room temperature followed by incubation at 37 degC for 10 mins by liquid scintillation assay
# T4 sequence (whole entry): T2 sequence (Q99685 whole entry)
# Homo sapiens = organism: Homo sapiens; test: Selectivity ratio of IC50 for human recombinant MAGL to IC50 for human recombinant FAAH
# [4] = molecular target: T3, Fatty-acid amide hydrolase 1 (Homo sapiens); test: Competitive reversible inhibition of human recombinant FAAH using [3H]AEA as substrate incubated up to 90 mins by compound dilution method
# Procedure, shortened: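 Wash-out: human recombinant FAAH (27.5 µg) preincubated 1 h at room temperature with inhibitor or DMSO in 15 µL, at concentrations inhibiting before but not after dilution; diluted 100-fold in assay buffer. Aliquots taken at 0, 30 and 90 min post-dilution, given [3H]-AEA (2 µM final), 37 °C for 30 min; stopped with chloroform/methanol; aqueous phase counted; buffer blank subtracted.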
structure (smiles),measurement,setting,value
C=CCCC(=O)N1C[C@@H]([C@@H](C)OC(=O)NCCc2ccccc2)C1=O,IC50,[1],0.0332 µM
C=CCCC(=O)N1C[C@@H]([C@@H](C)OC(=O)CCCc2ccncc2)C1=O,IC50,[1],0.31 µM
C=CCNC(=O)N1C[C@@H]([C@@H](C)OC(=O)COCc2ccccc2)C1=O,IC50,Monoglyceride lipase,56.8 µM
same,IC50,[1],0.0709 µM
NC(=O)c1cccc(-c2cccc(OC(=O)NC3CCCCC3)c2)c1,inhibition,[2],Active
C=CCNC(=S)N1C[C@@H]([C@@H](C)OC(=O)NCCc2ccccc2)C1=O,inhibition (INH),[3],25%
same,IC50,[1],0.959 µM
C=CCNC(=S)N1C[C@@H]([C@@H](C)OC(=O)CCCc2ccccc2)C1=O,inhibition (INH),[3],60%
same,IC50,[1],0.146 µM
C=CCOC(=O)N1C[C@@H]([C@@H](C)OC(=O)NCCc2ccccc2)C1=O,IC50,[1],0.0121 µM
C=CCCC(=O)N1C[C@@H]([C@@H](C)OC(=O)CCCc2ccccc2)C1=O,IC50,Monoglyceride lipase,4.06 µM
C=CCOC(=O)N1C[C@@H]([C@@H](C)OC(=O)COCc2ccccc2)C1=O,IC50,[1],0.0301 µM
C=CCOC(=O)N1C[C@@H]([C@@H](C)OC(=O)CCCc2ccccc2)C1=O,Ratio IC50,Homo sapiens,2800
same,IC50,Monoglyceride lipase,10.3 µM
same,IC50,[1],0.00365 µM
same,inhibition,[4],Active
O=C(CCCCCCc1ccccc1)c1nc2ncccc2o1,inhibition,[4],Active
C=CCNC(=S)N1C[C@@H]([C@@H](C)OC(=O)COCc2ccccc2)C1=O,IC50,Monoglyceride lipase,122 µM
same,IC50,[1],1.04 µM
C=CCNC(=O)N1C[C@@H]([C@@H](C)OC(=O)CCCc2ccccc2)C1=O,Ratio IC50,Homo sapiens,18000
same,IC50,Monoglyceride lipase,98.4 µM
same,IC50,[1],0.00556 µM
C=CCCC(=O)N1C[C@@H]([C@@H](C)OC(=O)COCc2ccccc2)C1=O,IC50,[1],0.0309 µM
CCCSC(=O)N1C[C@@H]([C@@H](C)OC(=O)CCCc2ccccc2)C1=O,IC50,Monoglyceride lipase,19 µM
same,IC50,[1],0.0121 µM
same,inhibition,[4],Active
C=CCNC(=O)N1C[C@@H]([C@@H](C)OC(=O)NCCc2ccccc2)C1=O,IC50,[1],0.0286 µM
